Measured values reported in ChEMBL document CHEMBL5034012, “Procainamide-SAHA Fused Inhibitors of hHDAC6 Tackle Multidrug-Resistant Malaria Parasites” (J Med Chem, 2021).
Active and inactive are the calls of the source. The calls are words filed in the database; no cut-off is given here.

How the values were obtained:
[1] = Microsomal stability in rat liver microsomes assessed as parent compound remaining after 1 hrs; format: ADME, Microsome; settings: read-out: Stability
[2] = test system: Plasmodium falciparum; assay: Antiplasmodial activity against Plasmodium falciparum 3D7 assessed as DNA damage in trophozoite stage measured upto 72 hrs using Geimsa stain based parasite reduction rate assay; format: functional, organism-based; settings: time hrs <=72
[3] = test system: Plasmodium berghei; assay: Antimalarial activity against Plasmodium berghei infected in C57BL/6 mouse cerebral malaria model infected with assessed as increase in mouse survival days at 20 mg/kg, ip bid; format: functional, organism-based
Procedure, shortened: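 Female C57BL/6 mice, 6 weeks old, infected i.p. with 10⁵ iRBC of GFP-expressing P. berghei ANKA. Dosing i.p. started 2h post-infection and ran 4 days: hydrochloride salt at 20mg/kg twice daily, vehicle control, or chloroquine 25mg/kg daily. Parasitemia measured daily by flow cytometry of 200,000 RBCs and confirmed by Giemsa smears. Parasitemia and mortality followed 10 days; n=5 mice/group, single experiment.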

[4] = Stability in human plasma assessed as parent compound remaining after 2 hrs; format: ADME, cell-free; settings: read-out: Stability
[5] = Stability in rat plasma assessed as parent compound remaining after 2 hrs; format: ADME, cell-free; settings: read-out: Stability
[6] = test system: Plasmodium berghei; assay: Antimalarial activity against Plasmodium berghei infected in C57BL/6 mouse cerebral malaria model infected with assessed as growth reduction at 20 mg/kg, ip bid measured after 4 days; format: functional, organism-based; settings: time 4.0 day
Procedure, shortened: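 Female C57BL/6 mice, 6 weeks old, infected i.p. with 10⁵ iRBC of GFP-expressing P. berghei ANKA. Treatment began 2h post-infection: i.p. 20mg/kg twice daily for 4 days, vehicle controls alongside; chloroquine 25mg/kg daily as positive control. Hydrochloride salt used. Parasitemia read daily by flow cytometry of 200,000 RBCs and confirmed on Giemsa smears. Mortality followed for 10 days. Single experiment, 5 mice per group.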

[7] = target: T1, Protein deacetylase HDAC6 (Homo sapiens, UniProt Q9UBN7); assay: Inhibition of human recombinant HDAC6 using Tosyl-Gly-ProLys(Ac)-AMC as substrate measured after 60 mins by fluorescence assay
T1 sequence (Q9UBN7 whole entry): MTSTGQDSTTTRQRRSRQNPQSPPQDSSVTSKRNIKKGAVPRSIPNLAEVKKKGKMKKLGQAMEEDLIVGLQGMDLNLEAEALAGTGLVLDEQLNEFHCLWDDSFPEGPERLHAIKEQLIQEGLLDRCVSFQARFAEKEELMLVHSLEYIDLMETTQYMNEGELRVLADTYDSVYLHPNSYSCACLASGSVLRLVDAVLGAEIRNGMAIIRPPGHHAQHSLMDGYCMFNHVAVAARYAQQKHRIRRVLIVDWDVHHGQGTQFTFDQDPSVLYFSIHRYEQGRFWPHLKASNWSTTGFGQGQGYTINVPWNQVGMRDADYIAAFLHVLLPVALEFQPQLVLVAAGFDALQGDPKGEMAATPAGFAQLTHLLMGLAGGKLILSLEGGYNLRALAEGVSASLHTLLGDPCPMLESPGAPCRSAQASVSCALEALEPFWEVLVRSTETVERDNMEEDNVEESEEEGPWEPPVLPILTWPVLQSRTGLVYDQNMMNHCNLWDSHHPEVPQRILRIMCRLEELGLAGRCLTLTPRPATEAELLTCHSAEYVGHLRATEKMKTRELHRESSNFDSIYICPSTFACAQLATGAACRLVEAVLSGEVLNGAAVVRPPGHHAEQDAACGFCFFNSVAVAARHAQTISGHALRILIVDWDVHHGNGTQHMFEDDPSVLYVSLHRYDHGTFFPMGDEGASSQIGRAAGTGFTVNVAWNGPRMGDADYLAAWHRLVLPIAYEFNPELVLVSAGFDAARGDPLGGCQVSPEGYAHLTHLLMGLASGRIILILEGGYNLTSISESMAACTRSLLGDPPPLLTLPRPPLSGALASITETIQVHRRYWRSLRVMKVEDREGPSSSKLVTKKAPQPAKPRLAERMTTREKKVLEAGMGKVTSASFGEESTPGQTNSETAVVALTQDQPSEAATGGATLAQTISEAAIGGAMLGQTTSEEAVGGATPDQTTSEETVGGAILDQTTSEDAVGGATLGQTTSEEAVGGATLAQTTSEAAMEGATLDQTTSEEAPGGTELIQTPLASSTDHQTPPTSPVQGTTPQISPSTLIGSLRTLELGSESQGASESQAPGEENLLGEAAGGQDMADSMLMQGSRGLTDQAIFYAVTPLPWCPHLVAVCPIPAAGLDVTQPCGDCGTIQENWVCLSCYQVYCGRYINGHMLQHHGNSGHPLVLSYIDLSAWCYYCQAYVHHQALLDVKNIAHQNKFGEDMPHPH

[8] = Microsomal stability in human liver microsomes assessed as parent compound remaining after 1 hrs; format: ADME, Microsome; settings: read-out: Stability
[9] = test system: HL-60; assay: Cytotoxicity against human HL-60 cells assessed as inhibition of cell proliferation at 32 uM measured after 72 hrs by ATPlite assay; format: functional
Procedure, shortened: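 Cells exposed to compound for 72h; viability read by ATPlite. DMSO control. Technical triplicates, at least two biological replicates. IC50 interpolated from the curves.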

[10] = test system: Plasmodium falciparum; assay: Antiplasmodial activity against Plasmodium falciparum NF54 assessed as reduction in growth in intraerythrocytic development cycle at 3 times of IC50 concentration incubated for 6 hrs measured after 72 hrs of post synchronization […]; format: functional, organism-based
Procedure, shortened: (§1)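 NF54 asexual parasites tightly synchronized to 0–3hpi. Exposed for 6h at 3× or 10× IC50, starting at 0, 6, 12, 18, 24, 30, 36 or 42hpi. Cells then pelleted, washed in RPMI and returned to culture. Parasitemia counted at 72h post-synchronization on Giemsa-stained thin smears. Survival expressed relative to DMSO. Three independent experiments, one well per condition.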

[11] = test system: Plasmodium falciparum; assay: Antiplasmodial activity against Plasmodium falciparum NF54 assessed as reduction in growth in intraerythrocytic development cycle at 10 times of IC50 concentration incubated for 6 hrs measured after 72 hrs of post synchronization […]; format: functional, organism-based; procedure, shortened: as §1
[12] = test system: Plasmodium falciparum; assay: Antiplasmodial activity against Plasmodium falciparum NF54 assessed as reduction in growth in intraerythrocytic development cycle at 3 to 10 times of IC50 concentration incubated for 24 to 36 hrs measured after 72 hrs of post synchronization by SYBR Green 1 assay; format: functional; parameters: scale not given: the % may be the effect or the level left; settings: time 24-36 hrs
[13] = test system: Plasmodium falciparum; assay: Antiplasmodial activity against synchronized Plasmodium falciparum NF54 assessed as effect on ring stage parasite growth in intraerythrocytic development cycle at 10 times IC50 concentration incubated upto 48 hrs measured after 72 hrs of post synchronization by SYBR Green 1 assay; format: functional, organism-based; settings: time hrs <=48
[14] = target: Histone deacetylase (Homo sapiens) (UniProt Q13547+O15379+Q9UBN7+Q92769+Q9UQL6+Q8WUI4+Q9BY41+Q96DB2+P56524+Q9UKV0+Q969S8); assay: Inhibition of human HDAC activity using nuclear extract of HeLa cells assessed as inhibition of acetylation; format: tissue-based
Procedure, shortened: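 HeLa nuclear extract (3x10⁻³mg) incubated with compound and 43 µM Tosyl-Gly-Pro-Lys(Ac)-AMC. Buffer: 25mM Tris-HCl pH 8, 140mM NaCl, 3mM KCl, 1mM MgCl₂. Run 45 min at 37°C, then trypsin (1mg/mL) 15min at RT, then ethanol. AMC fluorescence read at ex 380/em 460nm. Background subtracted; data normalized to DMSO. Duplicates in ≥2 independent experiments.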

Structure (SMILES): O=C(CCCCCCC(=O)Nc1ccc(C(=O)NC2CCNCC2)cc1)NO
- remaining at 1 h [1]: 100%
- Activity [2]: Active
- Survival [3]: Active
- remaining at 2 h [4]: 85%
- remaining at 2 h [5]: 85%
- Activity [6]: Active
- IC50 [7]: 19 nM
- remaining at 1 h [8]: 100%

Structure (SMILES): CCN(CC)CCNC(=O)c1ccc(NC(=O)CCCCCCC(=O)NO)cc1
- Activity [2]: Active
- inhibition at 32 µM [9]: 65%
- Activity [10]: inactive
- Activity [11]: inactive
- Activity [12]: <=85%
- Activity [13]: inactive
- IC50 [7]: 14 nM
- inhibition [14]: Active
